Laboratory results from ChEMBL document CHEMBL4842371 (J Med Chem, 2021).

How the values were obtained:
[1] = molecular target: T1, 5-hydroxytryptamine receptor 3A (Cavia porcellus) (UniProt O70212); conditions: Ileum, filed as antagonist
T1 sequence (whole entry): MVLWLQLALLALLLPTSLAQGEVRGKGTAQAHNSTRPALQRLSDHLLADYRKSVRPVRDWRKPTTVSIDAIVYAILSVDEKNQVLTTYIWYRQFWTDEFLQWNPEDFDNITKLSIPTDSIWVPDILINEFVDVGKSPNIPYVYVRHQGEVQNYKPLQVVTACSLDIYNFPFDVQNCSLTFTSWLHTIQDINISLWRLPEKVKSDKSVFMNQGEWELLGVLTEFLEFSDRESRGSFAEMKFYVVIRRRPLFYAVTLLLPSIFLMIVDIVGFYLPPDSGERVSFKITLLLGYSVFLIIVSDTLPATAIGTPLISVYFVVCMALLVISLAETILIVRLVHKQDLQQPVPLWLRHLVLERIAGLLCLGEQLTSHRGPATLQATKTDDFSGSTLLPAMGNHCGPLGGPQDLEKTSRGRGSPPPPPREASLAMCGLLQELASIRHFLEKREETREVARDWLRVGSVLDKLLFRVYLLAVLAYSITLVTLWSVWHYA

CYP2C9 = CYP2C9 (Homo sapiens, UniProt P11712); assay: Inhibition of CYP2C9 (unknown origin) at 10 uM relative to control; format: ADME
Chain of CYP2C9 (P11712 whole entry): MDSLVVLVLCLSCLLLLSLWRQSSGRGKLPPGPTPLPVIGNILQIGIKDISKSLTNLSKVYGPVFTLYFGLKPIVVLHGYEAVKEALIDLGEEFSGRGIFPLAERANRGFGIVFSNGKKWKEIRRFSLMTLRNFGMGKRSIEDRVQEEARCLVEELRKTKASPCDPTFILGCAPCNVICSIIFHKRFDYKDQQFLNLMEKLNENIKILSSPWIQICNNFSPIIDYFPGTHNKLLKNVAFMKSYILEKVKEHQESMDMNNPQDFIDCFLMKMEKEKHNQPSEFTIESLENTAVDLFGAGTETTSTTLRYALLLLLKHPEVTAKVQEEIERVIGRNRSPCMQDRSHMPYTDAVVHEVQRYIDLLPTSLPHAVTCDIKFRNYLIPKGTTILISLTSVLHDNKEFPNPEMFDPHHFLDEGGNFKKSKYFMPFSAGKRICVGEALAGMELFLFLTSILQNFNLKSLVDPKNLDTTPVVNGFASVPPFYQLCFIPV
Procedure, shortened: (§1)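 CYP isoenzyme inhibition is measured at 10 μM compound. Result is given as % inhibition.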

CYP2D6 = CYP2D6 (Homo sapiens, UniProt P10635); assay: Inhibition of CYP2D6 (unknown origin) at 10 uM relative to control; format: ADME
Chain of CYP2D6 (P10635 whole entry): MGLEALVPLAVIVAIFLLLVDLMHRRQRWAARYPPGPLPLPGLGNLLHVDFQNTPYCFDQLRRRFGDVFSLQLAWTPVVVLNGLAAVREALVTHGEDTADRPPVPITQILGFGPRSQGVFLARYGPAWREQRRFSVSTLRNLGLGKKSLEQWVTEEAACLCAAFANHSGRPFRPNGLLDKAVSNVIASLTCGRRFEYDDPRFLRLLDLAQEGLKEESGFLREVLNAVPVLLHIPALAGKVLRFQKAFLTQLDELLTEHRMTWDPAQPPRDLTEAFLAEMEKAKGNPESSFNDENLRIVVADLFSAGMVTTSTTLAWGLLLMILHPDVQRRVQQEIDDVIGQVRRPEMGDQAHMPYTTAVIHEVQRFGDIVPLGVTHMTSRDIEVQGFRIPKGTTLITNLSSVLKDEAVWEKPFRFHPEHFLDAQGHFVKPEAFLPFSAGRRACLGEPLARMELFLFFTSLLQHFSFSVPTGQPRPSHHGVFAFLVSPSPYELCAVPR
Procedure, shortened: as §1

For Cc1nccn1CC1CCc2c(c3ccccc3n2C)C1=O (stereo not drawn), the pD2 [1] was 6.43.

In the case of O=S(=O)(c1cccc(F)c1)n1ccc2c(N3CCNCC3)nc3ccccc3c21, the inhibition at 10 µM (CYP2C9) is reported as less than 25% and the inhibition at 10 µM (CYP2D6) is reported as less than 25%.
